From ChEMBL document CHEMBL4689842, “EUbOPEN Chemogenomics Library wave 1” (2021)

Test system: HEK-293T
Assay: Multiplex assay against HEK293T;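 on Population Tubulin-Different-Phenotype (%): share of the cells with healthy nuclei that show this phenotype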
Assay type: toxicity, cell-based
Details: human
Outline: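 On a CQ1 microscope at 37°C and 5% CO2, live cells were imaged after compound addition. They had been stained at seeding with Hoechst33342, BioTracker Green Microtubule Cytoskeleton Dye, MitoTracker Red and Annexin V Alexa Fluor 680. CellPathfinder machine-learning gating assigned cells to Hoechst high-intensity objects or normal cells, normal cells to healthy, pyknosed or fragmented nuclei, and pyknosed cells to mitotic or apoptotic. Tubulin, mitochondrial-mass and membrane-permeability phenotypes are per cents of healthy-nucleus cells.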

[1] = 12 h, 1 µM, compound concentration 1 uM, replicate 1
[2] = 12 h, 1 µM, compound concentration 1 uM, replicate 2
[3] = 12 h, 10 µM, compound concentration 10 uM, replicate 1
[4] = 12 h, 10 µM, compound concentration 10 uM, replicate 2
[5] = 24 h, 1 µM, compound concentration 1 uM, replicate 1
[6] = 24 h, 1 µM, compound concentration 1 uM, replicate 2
[7] = 24 h, 10 µM, compound concentration 10 uM, replicate 1
[8] = 24 h, 10 µM, compound concentration 10 uM, replicate 2

Cc1c(Nc2ccc(S(=O)(=O)N3CCN(C)CC3)cc2F)nc2ccc(Nc3cnn(C4CC4)c3)cn2c1=O
Population Apoptotic (%) [1]: 17% | Population Fragmented Nuclei (%) [1]: 13% | Population Healthy Nuclei (%) [1]: 52% | Population Hoechst High Intensity Objects (%) [1]: 16% | Population Membrane Permeable-Phenotype (%) [1]: 15% | Population Mitochondria Different-Phenotype (%) [1]: 11% | Population Mitotic Cells (%) [1]: 82% | Population Normal (%) [1]: 83% | Population Pyknosed Nuclei (%) [1]: 33% | Population Tubulin-Different-Phenotype (%) [1]: 47% | Total Cell Count [1]: 566 | Population Apoptotic (%) [2]: 11% | Population Fragmented Nuclei (%) [2]: 3% | Population Healthy Nuclei (%) [2]: 83% | Population Hoechst High Intensity Objects (%) [2]: 3% | Population Membrane Permeable-Phenotype (%) [2]: 14% | Population Mitochondria Different-Phenotype (%) [2]: 29% | Population Mitotic Cells (%) [2]: 88% | Population Normal (%) [2]: 96% | Population Pyknosed Nuclei (%) [2]: 12% | Population Tubulin-Different-Phenotype (%) [2]: 73% | Total Cell Count [2]: 888 | Population Apoptotic (%) [3]: 17% | Population Fragmented Nuclei (%) [3]: 11% | Population Healthy Nuclei (%) [3]: 73% | Population Hoechst High Intensity Objects (%) [3]: 8% | Population Membrane Permeable-Phenotype (%) [3]: 4% | Population Mitochondria Different-Phenotype (%) [3]: 4% | Population Mitotic Cells (%) [3]: 82% | Population Normal (%) [3]: 91% | Population Pyknosed Nuclei (%) [3]: 15% | Population Tubulin-Different-Phenotype (%) [3]: 4% | Total Cell Count [3]: 791 | Population Apoptotic (%) [4]: 4% | Population Fragmented Nuclei (%) [4]: 6% | Population Healthy Nuclei (%) [4]: 89% | Population Hoechst High Intensity Objects (%) [4]: 2% | Population Membrane Permeable-Phenotype (%) [4]: 2% | Population Mitochondria Different-Phenotype (%) [4]: 10% | Population Mitotic Cells (%) [4]: 95% | Population Normal (%) [4]: 97% | Population Pyknosed Nuclei (%) [4]: 4% | Population Tubulin-Different-Phenotype (%) [4]: 7% | Total Cell Count [4]: 1683 | Population Apoptotic (%) [5]: 27% | Population Fragmented Nuclei (%) [5]: 16% | Population Healthy Nuclei (%) [5]: 60% | Population Hoechst High Intensity Objects (%) [5]: 11% | Population Membrane Permeable-Phenotype (%) [5]: 21% | Population Mitochondria Different-Phenotype (%) [5]: 9% | Population Mitotic Cells (%) [5]: 72% | Population Normal (%) [5]: 88% | Population Pyknosed Nuclei (%) [5]: 23% | Population Tubulin-Different-Phenotype (%) [5]: 65% | Total Cell Count [5]: 536 | Population Apoptotic (%) [6]: 12% | Population Fragmented Nuclei (%) [6]: 6% | Population Healthy Nuclei (%) [6]: 85% | Population Hoechst High Intensity Objects (%) [6]: 5% | Population Mitochondria Different-Phenotype (%) [6]: 16% | Population Mitotic Cells (%) [6]: 87% | Population Normal (%) [6]: 94% | Population Pyknosed Nuclei (%) [6]: 7% | Population Tubulin-Different-Phenotype (%) [6]: 83% | Total Cell Count [6]: 1100 | Population Apoptotic (%) [7]: 16% | Population Fragmented Nuclei (%) [7]: 8% | Population Healthy Nuclei (%) [7]: 85% | Population Hoechst High Intensity Objects (%) [7]: 4% | Population Membrane Permeable-Phenotype (%) [7]: 9% | Population Mitochondria Different-Phenotype (%) [7]: 3% | Population Mitotic Cells (%) [7]: 83% | Population Normal (%) [7]: 95% | Population Pyknosed Nuclei (%) [7]: 6% | Population Tubulin-Different-Phenotype (%) [7]: 8% | Total Cell Count [7]: 922 | Population Apoptotic (%) [8]: 0% | Population Fragmented Nuclei (%) [8]: 18% | Population Healthy Nuclei (%) [8]: 79% | Population Hoechst High Intensity Objects (%) [8]: 3% | Population Membrane Permeable-Phenotype (%) [8]: 7% | Population Mitochondria Different-Phenotype (%) [8]: 2% | Population Mitotic Cells (%) [8]: 100% | Population Normal (%) [8]: 96% | Population Pyknosed Nuclei (%) [8]: 2% | Population Tubulin-Different-Phenotype (%) [8]: 10% | Total Cell Count [8]: 2721

Cc1ccc(NC(=O)Nc2cc(C(F)(F)F)ccc2F)cc1Nc1ccc2c(c1)NC(=O)/C2=C\c1ccc[nH]1
Population Apoptotic (%) [1]: 13% | Population Fragmented Nuclei (%) [1]: 19% | Population Healthy Nuclei (%) [1]: 28% | Population Hoechst High Intensity Objects (%) [1]: 16% | Population Membrane Permeable-Phenotype (%) [1]: 59% | Population Mitochondria Different-Phenotype (%) [1]: 0% | Population Mitotic Cells (%) [1]: 86% | Population Normal (%) [1]: 83% | Population Pyknosed Nuclei (%) [1]: 51% | Population Tubulin-Different-Phenotype (%) [1]: 28% | Total Cell Count [1]: 644 | Population Apoptotic (%) [2]: 2% | Population Fragmented Nuclei (%) [2]: 2% | Population Healthy Nuclei (%) [2]: 83% | Population Hoechst High Intensity Objects (%) [2]: 2% | Population Mitotic Cells (%) [2]: 97% | Population Normal (%) [2]: 97% | Population Pyknosed Nuclei (%) [2]: 13% | Population Tubulin-Different-Phenotype (%) [2]: 50% | Total Cell Count [2]: 1372 | Population Apoptotic (%) [3]: 14% | Population Fragmented Nuclei (%) [3]: 10% | Population Healthy Nuclei (%) [3]: 68% | Population Hoechst High Intensity Objects (%) [3]: 6% | Population Membrane Permeable-Phenotype (%) [3]: 1% | Population Mitochondria Different-Phenotype (%) [3]: 3% | Population Mitotic Cells (%) [3]: 85% | Population Normal (%) [3]: 93% | Population Pyknosed Nuclei (%) [3]: 21% | Population Tubulin-Different-Phenotype (%) [3]: 0% | Total Cell Count [3]: 577 | Population Apoptotic (%) [4]: 4% | Population Fragmented Nuclei (%) [4]: 7% | Population Healthy Nuclei (%) [4]: 87% | Population Hoechst High Intensity Objects (%) [4]: 2% | Population Mitochondria Different-Phenotype (%) [4]: 5% | Population Mitotic Cells (%) [4]: 95% | Population Normal (%) [4]: 97% | Population Pyknosed Nuclei (%) [4]: 5% | Population Tubulin-Different-Phenotype (%) [4]: 2% | Total Cell Count [4]: 1471 | Population Apoptotic (%) [5]: 15% | Population Fragmented Nuclei (%) [5]: 20% | Population Healthy Nuclei (%) [5]: 34% | Population Hoechst High Intensity Objects (%) [5]: 14% | Population Membrane Permeable-Phenotype (%) [5]: 47% | Population Mitochondria Different-Phenotype (%) [5]: 0% | Population Mitotic Cells (%) [5]: 84% | Population Normal (%) [5]: 85% | Population Pyknosed Nuclei (%) [5]: 45% | Population Tubulin-Different-Phenotype (%) [5]: 33% | Total Cell Count [5]: 618 | Population Apoptotic (%) [6]: 3% | Population Fragmented Nuclei (%) [6]: 4% | Population Healthy Nuclei (%) [6]: 82% | Population Hoechst High Intensity Objects (%) [6]: 4% | Population Membrane Permeable-Phenotype (%) [6]: 52% | Population Mitotic Cells (%) [6]: 96% | Population Normal (%) [6]: 95% | Population Pyknosed Nuclei (%) [6]: 13% | Population Tubulin-Different-Phenotype (%) [6]: 68% | Total Cell Count [6]: 1297 | Population Apoptotic (%) [7]: 14% | Population Fragmented Nuclei (%) [7]: 7% | Population Healthy Nuclei (%) [7]: 82% | Population Hoechst High Intensity Objects (%) [7]: 2% | Population Membrane Permeable-Phenotype (%) [7]: 2% | Population Mitochondria Different-Phenotype (%) [7]: 1% | Population Mitotic Cells (%) [7]: 85% | Population Normal (%) [7]: 97% | Population Pyknosed Nuclei (%) [7]: 10% | Population Tubulin-Different-Phenotype (%) [7]: 1% | Total Cell Count [7]: 682 | Population Apoptotic (%) [8]: 0% | Population Fragmented Nuclei (%) [8]: 18% | Population Healthy Nuclei (%) [8]: 79% | Population Hoechst High Intensity Objects (%) [8]: 3% | Population Membrane Permeable-Phenotype (%) [8]: 3% | Population Mitochondria Different-Phenotype (%) [8]: 0% | Population Mitotic Cells (%) [8]: 100% | Population Normal (%) [8]: 96% | Population Pyknosed Nuclei (%) [8]: 2% | Population Tubulin-Different-Phenotype (%) [8]: 2% | Total Cell Count [8]: 2446
